Experimental data as given in ChEMBL document CHEMBL1132154, “Novel partial agonists for the histamine H(3) receptor with high in vitro and in vivo activity” (J Med Chem, 1999).
pEC50, pKi: −log10 of the molar value.

Legend:
[1] = target: Histamine H3 receptor (Mus musculus) (UniProt P58406); test: In vivo agonistic activity against histamine H3 receptor in mice after peroral administration; format: functional, organism-based
How it was run: (§1)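 Swiss mice dosed orally with compounds as a methylcellulose suspension; brain histamine turnover assessed from increased (antagonist) or decreased (agonist) cerebral cortex N-methylhistamine level; intrinsic activity from modulation of this metabolite level; at least in triplicate.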

[2] = target: Histamine H3 receptor (Cavia porcellus) (UniProt Q9JI35); test: Antagonist activity against histamine H3 receptor in guinea pig ileum; format: functional, tissue-based
Sequence of Histamine H3 receptor (Cavia porcellus) (Q9JI35 whole entry): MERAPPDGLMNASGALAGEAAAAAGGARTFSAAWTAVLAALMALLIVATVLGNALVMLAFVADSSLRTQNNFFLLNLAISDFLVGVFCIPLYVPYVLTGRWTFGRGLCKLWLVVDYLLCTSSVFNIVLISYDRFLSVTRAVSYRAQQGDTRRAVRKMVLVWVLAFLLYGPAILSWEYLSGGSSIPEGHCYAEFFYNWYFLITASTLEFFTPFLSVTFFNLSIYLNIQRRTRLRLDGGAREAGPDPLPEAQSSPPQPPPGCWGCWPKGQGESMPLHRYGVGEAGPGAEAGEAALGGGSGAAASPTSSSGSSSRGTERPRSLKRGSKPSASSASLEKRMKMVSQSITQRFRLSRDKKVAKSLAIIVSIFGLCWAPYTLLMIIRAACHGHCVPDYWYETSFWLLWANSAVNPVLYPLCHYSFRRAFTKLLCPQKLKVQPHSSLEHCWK
How it was run: (§2)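 Isolated guinea pig ileum segments, electrically evoked twitches; H3 antagonism from concentration-dependent inhibition of twitches by (R)-α-methylhistamine in presence of antagonist; agonist activity from concentration–response curves of the test compound in place of (R)-α-methylhistamine; each experiment at least in triplicate.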

[3] = target: Histamine H2 receptor (Cavia porcellus) (UniProt P47747); test: Antagonist activity against histamine H2 receptor in guinea pig atrium; format: functional, tissue-based; conditions: Cardiac atrium
Sequence of Histamine H2 receptor (Cavia porcellus) (P47747 whole entry): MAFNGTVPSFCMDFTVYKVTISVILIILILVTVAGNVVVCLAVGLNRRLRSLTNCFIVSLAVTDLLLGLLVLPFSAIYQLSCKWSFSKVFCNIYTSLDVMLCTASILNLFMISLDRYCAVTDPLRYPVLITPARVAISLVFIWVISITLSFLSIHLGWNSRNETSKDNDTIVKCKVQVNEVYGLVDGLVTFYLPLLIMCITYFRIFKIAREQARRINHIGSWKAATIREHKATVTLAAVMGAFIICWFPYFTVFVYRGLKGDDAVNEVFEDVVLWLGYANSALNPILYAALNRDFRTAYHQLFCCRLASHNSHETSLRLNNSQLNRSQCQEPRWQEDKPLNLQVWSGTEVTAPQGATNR
How it was run: (§3)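 Isolated guinea pig tissues: H1 activity on ileum, H2 activity on spontaneously beating right atrium, by standard functional methods; each test at least in triplicate; exact type of interaction not determined in every case.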

[4] = target: Histamine H3 receptor (Cavia porcellus) (UniProt Q9JI35); test: Binding affinity for guinea pig ileum histamine H3 receptor; format: tissue-based; how it was run: as §2
[5] = target: Histamine H1 receptor (Cavia porcellus) (UniProt P31389); test: Antagonist activity against histamine H1 receptor in guinea pig ileum; format: functional, tissue-based; how it was run: as §3
Sequence of Histamine H1 receptor (Cavia porcellus) (P31389 whole entry): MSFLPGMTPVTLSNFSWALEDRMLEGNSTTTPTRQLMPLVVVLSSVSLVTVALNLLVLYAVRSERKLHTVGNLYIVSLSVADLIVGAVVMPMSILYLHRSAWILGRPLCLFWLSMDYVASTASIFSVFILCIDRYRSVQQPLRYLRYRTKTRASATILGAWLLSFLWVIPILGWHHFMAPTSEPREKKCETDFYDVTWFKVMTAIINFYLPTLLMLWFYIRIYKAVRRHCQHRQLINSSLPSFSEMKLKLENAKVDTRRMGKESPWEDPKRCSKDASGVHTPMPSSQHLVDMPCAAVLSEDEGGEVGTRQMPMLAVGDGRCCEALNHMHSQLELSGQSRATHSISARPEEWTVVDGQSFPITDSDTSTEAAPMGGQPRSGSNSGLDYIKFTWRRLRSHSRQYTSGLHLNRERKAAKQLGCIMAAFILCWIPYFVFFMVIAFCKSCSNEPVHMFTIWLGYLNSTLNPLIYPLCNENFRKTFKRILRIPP

[6] = target: T1, Histamine H3 receptor (Rattus norvegicus, UniProt Q9QYN8); test: Antagonist activity against histamine H3 receptor on synaptosomes of rat cerebral cortex; format: functional, subcellular, Brain
T1 sequence (Q9QYN8 whole entry): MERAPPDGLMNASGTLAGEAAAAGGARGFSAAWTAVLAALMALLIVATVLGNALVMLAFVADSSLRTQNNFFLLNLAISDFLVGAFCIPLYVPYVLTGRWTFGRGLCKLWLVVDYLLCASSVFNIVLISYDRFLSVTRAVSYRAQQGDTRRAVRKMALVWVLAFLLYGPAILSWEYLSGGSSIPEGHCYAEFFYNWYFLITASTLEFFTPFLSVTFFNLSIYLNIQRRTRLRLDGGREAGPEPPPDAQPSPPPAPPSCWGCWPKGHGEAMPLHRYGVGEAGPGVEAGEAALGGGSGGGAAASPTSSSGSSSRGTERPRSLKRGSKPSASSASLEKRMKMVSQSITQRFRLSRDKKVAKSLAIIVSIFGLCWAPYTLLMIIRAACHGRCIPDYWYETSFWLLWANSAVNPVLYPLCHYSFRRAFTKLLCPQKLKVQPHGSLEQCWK
How it was run: (§4)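 Rat cerebral cortex synaptosomes; K+-evoked depolarization-induced [3H]histamine release measured for H3 agonist and antagonist activity; intrinsic activity derived from this preparation; at least triplicate.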

[7] = target: T1, Histamine H3 receptor; test: (§5) In vitro binding affinity against histamine H3 receptor from synaptosomes of rat cerebral cortex; format: subcellular, Brain
[8] = target: Histamine H3 receptor (Mus musculus) (UniProt P58406); test: In vivo intrinsic activity against histamine H3 receptor in mice after peroral administration; format: organism-based; how it was run: as §1
[9] = target: T1, Histamine H3 receptor; test: In vitro intrinsic activity against histamine H3 receptor from synaptosomes of rat cerebral cortex; format: subcellular, Brain; how it was run: as §4
[10] = target: T1, Histamine H3 receptor; test: as §5; format: subcellular, Brain; how it was run: as §4; remark: listed apart in the source

Sequence of Histamine H3 receptor (Mus musculus) (P58406 whole entry): as the sequence (Q9QYN8 whole entry) above, with T15A, A286T, A290G, R387H, I389V counted along it

`CC(C)CNC(=O)OCCCc1c[nH]cn1` gave an ED50 [1] greater than 10 mg/kg, a pkB [2] of 7.39 and a pkB [3] of less than 4. For the same compound, the Kb [4] was 41 nM and the pkB [5] was less than 4.5.
`CC(C)NC(=O)OCCCc1c[nH]cn1.O=CC(=O)/C(O)=C/O` was tested, and the ED50 [1] was 15 mg/kg, the pkB [2] was 7.04 and the pkB [3] was less than 4.3. The pKi [6] was 7.09, the pKi [7] was 7.09 and the Kb [4] was 91 nM. For the same compound, the pkB [5] was less than 4.
For `CC(C)(C)CC(C)(C)NC(=O)OCCCc1c[nH]cn1`, the pkB [2] was 7.58, the pkB [3] was 4.3 and the pKi [6] was 7.38. For the same compound, the pKi [7] was 7.38, the Kb [4] was 28 nM and the pkB [5] was 6.
With `CC(C)(C)CNC(=O)OCCCc1c[nH]cn1.O.O=C(O)C(=O)O` the ED50 [1] was 0.48 mg/kg, the Intrinsic activity [8] was 0.7 and the Intrinsic activity [9] was 0.15. For the same compound, the pkB [2] was 7.4, the pkB [3] was 3.2 and the pKi [6] was 7.64. The pKi [7] was 7.64, the Kb [4] was 40 nM and the pkB [5] was 3.5.
Work on `CC(C)(C)CCOCCCc1c[nH]cn1` yielded an ED50 [1] of 0.29 mg/kg, an Intrinsic activity [8] of 1 and a pEC50 [10] of 7.35. For the same compound, the Intrinsic activity [9] was 0.55, the pkB [2] was 7.38 and the pkB [3] was less than 4. It also gave a pKi [6] of 8.00, a pKi [7] of 8.00 and a Kb [4] of 42 nM. For the same compound, the pkB [5] was 4.5.
`CC(C)CCOCCCc1c[nH]cn1` gave an ED50 [1] of 0.51 mg/kg, an Intrinsic activity [8] of 1 and a pEC50 [10] of 6.89. For the same compound, the Intrinsic activity [9] was 0.22, the pkB [2] was 7.03 and the pkB [3] was 3.5. The pKi [6] was 7.85, the pKi [7] was 7.85 and the Kb [4] was 93 nM. For the same compound, the pkB [5] was 4.5.
`CC(C)CCCOCCCc1c[nH]cn1` gave an ED50 [1] of 0.15 mg/kg, an Intrinsic activity [8] of 0.6 and an Intrinsic activity [9] of 0.25. For the same compound, the pkB [2] was 7.89, the pkB [3] was 4.6 and the pKi [6] was 8.03. For the same compound, the pKi [7] was 8.03, the Kb [4] was 13 nM and the pkB [5] was 5.
Compound `CC(C)COCCCc1c[nH]cn1` has a pkB [2] of 6.64, a pKi [6] of 6.86 and a pKi [7] of 6.86. The Kb [4] was 228 nM.
`CC(C)(C)CCNC(=O)OCCCc1c[nH]cn1.O=CC(=O)/C(O)=C/O` showed a pkB [2] of 7.53, a pkB [3] of 4.3 and a Kb [4] of 30 nM. For the same compound, the pkB [5] was 4.2.
Compound `N=C(N)SCCc1c[nH]cn1` has an ED50 [1] of 1 mg/kg, an Intrinsic activity [8] of 1 and a Kb [4] of 6.6 nM.
Compound `CCC(C)(C)NC(=O)OCCCc1c[nH]cn1` has an ED50 [1] of 0.2 mg/kg, an Intrinsic activity [8] of 0.4 and a pkB [2] of 7.34. It also gave a pkB [3] of 3.5, a Kb [4] of 46 nM and a pkB [5] of 4.8.
Compound `CC(C)(C)NC(=O)OCCCc1c[nH]cn1.O=CC(=O)/C(O)=C/O` has an ED50 [1] of 0.9 mg/kg, an Intrinsic activity [8] of 0.7 and a pkB [2] of 7.22. It also gave a pkB [3] of less than 4, a Kb [4] of 60 nM and a pkB [5] of less than 4.
